Consider 5 compounds from ChEMBL document CHEMBL3822431, “Hydroxychalcone inhibitors of Streptococcus mutans glucosyl transferases and biofilms as potential anticaries agents” (Bioorg Med Chem Lett, 2016).

The term IC50 denotes the concentration at which inhibition is half-maximal.

Calls of active or inactive are those of the source. The rule behind the calls is not given here.

One test deals with Streptococcus mutans. The experiment in a line: Inhibition of biofilm formation of Streptococcus mutans UA159 after 16 hrs by crystal violet staining based serial dilution method. Type of test: functional, organism-based. To be noted: Streptococcus mutans, UA159, 16 h. The procedure, abridged: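 S. mutans UA159 co-incubated with compound at various concentrations; biofilm quantified by crystal violet protocol, read at OD562.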

For test [1], the target named is T1, Glucosyltransferase-S (Streptococcus mutans serotype c (strain ATCC 700610 / UA159)) (UniProt P49331).
T1 sequence (whole entry): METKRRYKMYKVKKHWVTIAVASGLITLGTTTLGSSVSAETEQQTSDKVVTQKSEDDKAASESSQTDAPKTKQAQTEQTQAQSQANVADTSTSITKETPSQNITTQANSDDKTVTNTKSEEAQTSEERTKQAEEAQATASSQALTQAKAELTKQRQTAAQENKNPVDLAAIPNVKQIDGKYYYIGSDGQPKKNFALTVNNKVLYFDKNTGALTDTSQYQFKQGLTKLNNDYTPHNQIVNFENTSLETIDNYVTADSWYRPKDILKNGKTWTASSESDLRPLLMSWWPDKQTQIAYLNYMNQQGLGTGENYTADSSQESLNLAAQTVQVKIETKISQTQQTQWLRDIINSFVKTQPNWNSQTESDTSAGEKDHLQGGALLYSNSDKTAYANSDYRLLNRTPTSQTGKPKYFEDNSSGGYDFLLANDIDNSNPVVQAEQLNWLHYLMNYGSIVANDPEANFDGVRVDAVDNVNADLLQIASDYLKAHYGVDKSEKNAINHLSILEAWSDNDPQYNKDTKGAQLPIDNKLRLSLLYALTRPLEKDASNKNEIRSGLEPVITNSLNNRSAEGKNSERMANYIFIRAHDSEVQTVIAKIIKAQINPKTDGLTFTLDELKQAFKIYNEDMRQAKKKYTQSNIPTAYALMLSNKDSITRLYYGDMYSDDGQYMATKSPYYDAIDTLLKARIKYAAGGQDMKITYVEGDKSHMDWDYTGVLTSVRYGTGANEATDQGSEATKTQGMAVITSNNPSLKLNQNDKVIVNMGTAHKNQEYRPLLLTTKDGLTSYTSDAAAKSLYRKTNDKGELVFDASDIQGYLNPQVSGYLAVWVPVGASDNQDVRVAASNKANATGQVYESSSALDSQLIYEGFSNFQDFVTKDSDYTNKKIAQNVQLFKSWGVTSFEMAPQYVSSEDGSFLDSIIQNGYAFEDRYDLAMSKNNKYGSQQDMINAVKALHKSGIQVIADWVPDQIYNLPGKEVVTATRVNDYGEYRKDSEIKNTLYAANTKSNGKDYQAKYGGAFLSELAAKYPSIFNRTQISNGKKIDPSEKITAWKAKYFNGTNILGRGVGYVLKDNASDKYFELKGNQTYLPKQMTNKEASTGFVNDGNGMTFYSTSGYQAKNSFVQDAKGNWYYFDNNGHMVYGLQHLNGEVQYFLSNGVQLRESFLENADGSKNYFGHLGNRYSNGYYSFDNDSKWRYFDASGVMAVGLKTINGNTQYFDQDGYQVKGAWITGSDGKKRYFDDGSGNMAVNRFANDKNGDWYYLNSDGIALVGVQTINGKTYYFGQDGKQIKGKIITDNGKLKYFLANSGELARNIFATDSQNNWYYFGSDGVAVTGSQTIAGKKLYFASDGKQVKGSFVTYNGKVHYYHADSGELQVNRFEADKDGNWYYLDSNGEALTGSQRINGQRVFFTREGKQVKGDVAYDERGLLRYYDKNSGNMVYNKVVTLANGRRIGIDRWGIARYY
The experiment in a line: Inhibition of Wild-type Streptococcus mutans UA159 glucosyltransferase D at 50 uM by zymography. An outline of the steps:
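Compound (50 µM) added to overnight S. mutans UA159 wild-type cultures; Gtfs concentrated from supernatants, run on duplicate SDS-PAGE; second gel used for zymogram, glucan band intensity taken as Gtf activity.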

For test [2], the target named is T1, Glucosyltransferase-S (Streptococcus mutans serotype c (strain ATCC 700610 / UA159)). As to the kind of experiment: Inhibition of Wild-type Streptococcus mutans UA159 glucosyltransferase D at 50 uM by coomassie blue staining based SDS-PAGE method. The procedure, abridged: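 Compound (50 µM) added to overnight S. mutans UA159 wild-type cultures; Gtfs collected and concentrated from supernatants, run on SDS-PAGE in duplicate; one gel Coomassie blue stained for protein levels.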

Consider `O=C(/C=C\c1ccc(O)cc1O)c1ccc(O)cc1`, for which, in the test on Streptococcus mutans, half-maximal inhibition (IC50) was put at 77 µM. Besides, the inhibition entry in test [1] and in test [2] was “Active” in each case.
Compound `O=C(/C=C\c1ccc(O)cc1O)c1cccc(O)c1` came in with an IC50 in the test on Streptococcus mutans of 44 µM. For the same compound, the inhibition entry in test [1] and in test [2] was “Active” throughout.
As to `O=C(/C=C/c1cc(O)c(O)cc1O)c1ccccc1O` (stereo in doubt; 18c), the inhibition result in test [1] and in test [2] was “Active” each time.
`O=C(/C=C/c1ccc(O)cc1O)c1ccc(O)cc1` had an IC50 with Streptococcus mutans of 162 µM. The inhibition entry in test [1] and in test [2] was “Active” each time.
Turning to `O=C(/C=C/c1ccc(O)cc1O)c1cccc(O)c1` (stereo in doubt; 9a), the inhibition entry in test [1] and in test [2] was “Active” in each case.
